{"data": "Results from different studies", "target": "Tyrosine-protein kinase Lck (LCK, Homo sapiens, UniProt P06239)", "note": "Lines come from different studies, so protocols differ."}
{"Structure (SMILES)": "Nc1ncc(-c2nc(N3CCOCC3)nc(N3CCOCC3)n2)c(C(F)F)n1", "assay": "enzyme activity, inhibitor", "setting": "10 µM", "quantity": "remaining activity", "result": "92%"}
{"Structure (SMILES)": "O=c1[nH]c2ccccc2n1C1CCN(Cc2ccc(-c3[nH]c4cc5ncnc5cc4nc3-c3ccccc3)cc2)CC1", "assay": "enzyme activity, inhibitor", "setting": "0.5 µM", "quantity": "remaining activity", "result": "98.2%"}
{"Structure (SMILES)": "COc1ncccc1-c1cnn2ccc(N3CCN(C(=O)OC(C)C)CC3)nc12", "assay": "binding, competition with immobilised ligand", "setting": "1 µM", "quantity": "remaining binding", "result": "100%"}
{"Structure (SMILES)": "Cc1nn(C)cc1-c1nc2c(N3CCN(Cc4ccc(Cl)cc4)CC3)c(Cl)cnc2[nH]1", "assay": "binding, competition with immobilised ligand", "setting": "1 µM", "quantity": "remaining binding", "result": "100%"}
{"Structure (SMILES)": "Cn1cc(-c2cc(F)cc(N3CCn4c(cc5c4CCCC5)C3=O)c2CO)cc(Nc2ccc(N3CCN(C4COC4)CC3)cn2)c1=O", "assay": "enzyme activity, inhibitor", "setting": "0.1 µM", "quantity": "inhibition", "result": "-1%"}
{"Structure (SMILES)": "Cn1cncc1[C@](O)(COc1ccc(C#N)cc1-c1ccc(OC(F)(F)F)cc1)c1ccc(C#N)cc1", "assay": "cell-free assay, competition with immobilised ligand", "setting": "1 µM", "quantity": "remaining binding", "result": "82%"}
{"Structure (SMILES)": "C#Cc1n[nH]c2c(-c3cn([C@@H](C)c4ccccc4)c(=O)[nH]c3=O)cc(F)cc12", "assay": "enzyme activity, inhibitor", "setting": "0.1 µM", "quantity": "inhibition", "result": "10.5%"}
{"Structure (SMILES)": "Clc1ccc2c(C3CCN(CCc4c[nH]c5ccccc45)CC3)c[nH]c2c1", "assay": "enzyme activity, inhibitor", "setting": "10 µM", "quantity": "inhibition", "result": "66%"}
{"Structure (SMILES)": "C#Cc1n[nH]c2c(-c3cn([C@@H](C)c4ccccn4)c(=O)[nH]c3=O)cc(F)cc12", "assay": "enzyme activity, inhibitor", "setting": "0.1 µM", "quantity": "inhibition", "result": "8.8%"}
{"Structure (SMILES)": "N#CC1(c2ccccn2)CCN(Cc2cc(C(=O)O)c(=O)n3ccccc23)CC1", "assay": "cell-free assay, competition with immobilised ligand", "setting": "1 µM", "quantity": "remaining binding", "result": "97%"}
{"Structure (SMILES)": "CC(C)(C)c1cc(C=C(C#N)C#N)cc(Br)c1O", "assay": "enzyme activity, inhibitor", "setting": "0.5 µM", "quantity": "remaining activity", "result": "87.8%"}
